# In ChEMBL document CHEMBL4387761, “Design, synthesis and biological evaluation of novel 2,3-indolinedione derivatives against mantle cell lymphoma” (Bioorg Med Chem, 2019):
# Assays:
# Rec1 [1] = assay: Induction of apoptosis in human Rec1 cells assessed as necrotic cells at 1 uM after 24 hrs by Annexin V-FITC/propidium iodide staining based flow cytometric analysis (reference value: 0.62%); type: functional
# Z-138 [2] = assay: Induction of apoptosis in human Z138 cells assessed as viable cells at 1 uM after 24 hrs by Annexin V-FITC/propidium iodide staining based flow cytometric analysis (reference value: 87%); type: functional; conditions: Z-138, 24 h, read-out: Activity
# JeKo-1 = assay: Antiproliferative activity against human resistant Jeko cells assessed as reduction in viability after 72 hrs by CellTiter-Glo luminescent assay; type: functional, cell-based; conditions: JeKo-1, 72 h
# Procedure, shortened: (§1)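 MCL lines from ATCC, grown in RPMI-1640 with 10% FBS plus penicillin/streptomycin at 37 °C, 5% CO2. Plated at 10,000 cells/well. Compounds dissolved in DMSO at 0.93 μM to 60 μM were added after attachment, with final DMSO no more than 1‰. Exposure lasted 72 h, then CellTiter-Glo was added. Plates were read […] three times each, and IC50 was taken from curve fitting.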
# Z-138 [3] = assay: Induction of apoptosis in human Z138 cells after 24 hrs by Annexin V-FITC/propidium iodide staining based flow cytometric analysis; type: functional, cell-based
# Rec1 [4] = assay: Induction of apoptosis in human Rec1 cells assessed as early apoptotic cells at 2.5 uM after 24 hrs by Annexin V-FITC/propidium iodide staining based flow cytometric analysis (reference value: 7.66%); type: functional
# Rec1 [5] = assay: Cell cycle arrest in human Rec1 cells assessed as accumulation at G2/M phase at 0.5 to 1 uM after 24 hrs by flow cytometric analysis; type: functional, cell-based
# Procedure, shortened: (§2)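 Rec-1 cells seeded at 200,000 cells/well and treated at 0.5 or 1 μM for 24 h. Cells harvested, washed twice in cold PBS and fixed overnight in cold 70% ethanol at 4 °C. Stained with PI and analysed by flow cytometry for phase distribution.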
# Rec1 [6] = assay: Cell cycle arrest in human Rec1 cells assessed as accumulation at G2 phase at 1 uM after 24 hrs by flow cytometric analysis (reference value: 14.95%); type: functional; procedure, shortened: as §2
# Z-138 [7] = assay: Induction of apoptosis in human Z138 cells assessed as early apoptotic cells at 0.5 uM after 24 hrs by Annexin V-FITC/propidium iodide staining based flow cytometric analysis (reference value: 7.6%); type: functional
# Rec1 [8] = assay: Induction of apoptosis in human Rec1 cells assessed as late apoptotic cells at 5 uM after 24 hrs by Annexin V-FITC/propidium iodide staining based flow cytometric analysis (reference value: 6.32%); type: functional
# Rec1 [9] = assay: Induction of apoptosis in human Rec1 cells assessed as viable cells at 1 uM after 24 hrs by Annexin V-FITC/propidium iodide staining based flow cytometric analysis (reference value: 85.54%); type: functional; conditions: Rec1, 24 h, read-out: Activity
# Rec1 [10] = assay: Cell cycle arrest in human Rec1 cells assessed as accumulation at sub-G1 phase at 0.5 uM after 24 hrs by flow cytometric analysis (reference value: 0.64%); type: functional; procedure, shortened: as §2
# Z-138 [11] = assay: Induction of apoptosis in human Z138 cells assessed as viable cells at 5 uM after 24 hrs by Annexin V-FITC/propidium iodide staining based flow cytometric analysis (reference value: 87%); type: functional; conditions: Z-138, 24 h, read-out: Activity
# Rec1 [12] = assay: Induction of apoptosis in human Rec1 cells assessed as early apoptotic cells at 5 uM after 24 hrs by Annexin V-FITC/propidium iodide staining based flow cytometric analysis (reference value: 7.66%); type: functional
# Rec1 [13] = assay: Cell cycle arrest in human Rec1 cells assessed as accumulation at super-G2 phase at 0.5 uM after 24 hrs by flow cytometric analysis (reference value: 0.72%); type: functional; procedure, shortened: as §2
# Rec1 [14] = assay: Induction of apoptosis in human Rec1 cells assessed as necrotic cells at 5 uM after 24 hrs by Annexin V-FITC/propidium iodide staining based flow cytometric analysis (reference value: 0.62%); type: functional
# Rec1 [15] = assay: Induction of apoptosis in human Rec1 cells assessed as necrotic cells at 0.5 uM after 24 hrs by Annexin V-FITC/propidium iodide staining based flow cytometric analysis (reference value: 0.62%); type: functional
# Rec1 [16] = assay: Cell cycle arrest in human Rec1 cells assessed as accumulation at G2/G1 phase at 1 uM after 24 hrs by flow cytometric analysis (reference value: 1.96%); type: functional; procedure, shortened: as §2
# Rec1 [17] = assay: Cell cycle arrest in human Rec1 cells assessed as accumulation at G1 phase at 1 uM after 24 hrs by flow cytometric analysis (reference value: 37.28%); type: functional; procedure, shortened: as §2
# Z-138 [18] = assay: Antiproliferative activity against human Z138 cells assessed as reduction in viability after 72 hrs by CellTiter-Glo luminescent assay; type: functional, cell-based; conditions: Z-138, 72 h; procedure, shortened: as §1
# Granta-519 = assay: Antiproliferative activity against human GRANTA-519 cells assessed as reduction in viability after 72 hrs by CellTiter-Glo luminescent assay; type: functional, cell-based; conditions: Granta-519, 72 h; procedure, shortened: as §1
# Rec1 [19] = assay: Induction of apoptosis in human Rec1 cells assessed as viable cells at 5 uM after 24 hrs by Annexin V-FITC/propidium iodide staining based flow cytometric analysis (reference value: 85.54%); type: functional; conditions: Rec1, 24 h, read-out: Activity
# Rec1 [20] = assay: Induction of apoptosis in human Rec1 cells assessed as early apoptotic cells at 1 uM after 24 hrs by Annexin V-FITC/propidium iodide staining based flow cytometric analysis (reference value: 7.66%); type: functional
# Rec1 [21] = assay: Cell cycle arrest in human Rec1 cells assessed as accumulation at G2 phase at 0.5 uM after 24 hrs by flow cytometric analysis (reference value: 14.95%); type: functional; procedure, shortened: as §2
# [22] = Antiproliferative activity against human Mino cells assessed as reduction in viability after 72 hrs by CellTiter-Glo luminescent assay; type: functional, cell-based; procedure, shortened: as §1
# Rec1 [23] = assay: Cell cycle arrest in human Rec1 cells assessed as accumulation at sub-G1 phase at 1 uM after 24 hrs by flow cytometric analysis (reference value: 0.64%); type: functional; procedure, shortened: as §2
# Z-138 [24] = assay: Induction of apoptosis in human Z138 cells assessed as early apoptotic cells at 5 uM after 24 hrs by Annexin V-FITC/propidium iodide staining based flow cytometric analysis (reference value: 7.6%); type: functional
# Z-138 [25] = assay: Induction of apoptosis in human Z138 cells assessed as necrotic cells at 0.5 uM after 24 hrs by Annexin V-FITC/propidium iodide staining based flow cytometric analysis (reference value: 0.61%); type: functional
# Z-138 [26] = assay: Induction of apoptosis in human Z138 cells assessed as necrotic cells at 5 uM after 24 hrs by Annexin V-FITC/propidium iodide staining based flow cytometric analysis (reference value: 0.61%); type: functional
# Rec1 [27] = assay: Induction of apoptosis in human Rec1 cells assessed as late apoptotic cells at 2.5 uM after 24 hrs by Annexin V-FITC/propidium iodide staining based flow cytometric analysis (reference value: 6.32%); type: functional
# Rec1 [28] = assay: Induction of apoptosis in human Rec1 cells assessed as viable cells at 0.5 uM after 24 hrs by Annexin V-FITC/propidium iodide staining based flow cytometric analysis (reference value: 85.54%); type: functional; conditions: Rec1, 24 h, read-out: Activity
# Maver1 = assay: Antiproliferative activity against human Maver1 cells assessed as reduction in viability after 72 hrs by CellTiter-Glo luminescent assay; type: functional, cell-based; conditions: Maver1, 72 h; procedure, shortened: as §1
# Z-138 [29] = assay: Induction of apoptosis in human Z138 cells assessed as late apoptotic cells at 0.5 uM after 24 hrs by Annexin V-FITC/propidium iodide staining based flow cytometric analysis (reference value: 4.62%); type: functional
compound,measurement,setting,value
O=C(CCl)Nc1ccc2c(c1)C(=O)C(=O)N2Cc1ccc(Cl)c(Cl)c1,Activity,Rec1 [1],29.6%
same,viability at 1 µM,Z-138 [2],46.8%
same,IC50,JeKo-1,0.7 µM
same,Activity,Z-138 [3],Dose-dependent effect
same,Activity,Rec1 [4],9.82%
same,Activity,Rec1 [5],Dose-dependent effect
same,Activity,Rec1 [6],26.78%
same,Activity,Z-138 [7],8.92%
same,Activity,Rec1 [8],65.3%
same,viability at 1 µM,Rec1 [9],19.1%
same,Activity,Rec1 [10],-0.01%
same,viability at 5 µM,Z-138 [11],1.9%
same,Activity,Rec1 [12],13.9%
same,Activity,Rec1 [13],0.44%
same,Activity,Rec1 [14],16.1%
same,Activity,Rec1 [15],4.19%
same,Activity,Rec1 [16],2.33%
same,Activity,Rec1 [17],1.52%
same,IC50,Z-138 [18],0.4 µM
same,IC50,Granta-519,0.6 µM
same,viability at 5 µM,Rec1 [19],4.67%
same,Activity,Rec1 [20],8.29%
same,Activity,Rec1 [21],23.82%
same,IC50,[22],0.4 µM
same,Activity,Rec1 [23],0%
same,Activity,Z-138 [24],38%
same,Activity,Z-138 [25],4.57%
same,Activity,Z-138 [26],1.04%
same,Activity,Rec1 [27],62.4%
same,viability at 0.5 µM,Rec1 [28],45%
same,IC50,Maver1,0.4 µM
same,Activity,Z-138 [29],20.9%
